The text below walks through data of ChEMBL document CHEMBL1133092, “Drug delivery systems based on trimethyl lock lactonization: poly(ethylene glycol) prodrugs of amino-containing compounds” (J Med Chem, 2000).

The nature of series [1]: Half life in Cell media. The format is ADME.
Series [2] is described as follows: Half life in Rat plasma. It is filed as ADME. The method, boiled down: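 Conjugate dissolved in distilled water (20 mg/100 µL), then 900 µL rat plasma added. Aliquots incubated at 37 °C for various times, quenched with methanol-acetonitrile (1:1) and filtered. Remaining conjugate measured by HPLC with UV detection at 254 nm (DNR) or 280 nm (ara-C). Run in duplicate. t1/2 calculated from α phase.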

Series [3] in a line: Half life in buffer at pH 7.4. It is filed as ADME. The method, boiled down: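 Conjugate dissolved at 5 mg/mL in 0.1 M pH 7.4 PBS and incubated at 37 °C for various periods. Analysed by HPLC with UV detection at 254 nm (DNR) or 280 nm (ara-C). Run in duplicate.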
Series [4] relates to M109. The series can be described thus: In vivo screening in M109 syngeneic solid mouse tumor model (i.p.). The format is functional. The method, boiled down:
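Female balb/c mice (20-25 g) implanted subcutaneously in the left flank with about 1 × 10^6 M109 cells on day 0. Dosed intraperitoneally at 3 mg/kg/dose (DNR content) on days 1 and 4; 6 per group with untreated controls. % T/C of median tumor volumes taken when control median reached ~2000 mm3.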

The test system of series [5] is M109. The series can be described thus: In vivo screening in M109 syngeneic solid mouse tumor model (i.v.). The format is functional. The method, boiled down: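 Female balb/c mice (20-25 g) implanted subcutaneously in the left flank with about 1 × 10^6 M109 cells on day 0. Dosed intravenously at 3 mg/kg/dose (DNR content) on days 3 and 6; 6 per group with untreated controls. % T/C of median tumor volumes taken when control median reached ~2000 mm3.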

For a further series, the system named is P388. The series can be described thus: Growth Inhibition of P388/0 cell lines. The format is functional, cell-based. As to conditions: Mus musculus. The method, boiled down:
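P388/0 murine leukemia cells seeded at 2 × 10^3 cells/well, exposed to serial dilutions for 3 days at 37 °C, 5% CO2. Alamar Blue then added and plates read after a further 4 h at 37 °C. IC50 taken from absorbance vs dilution factor plots.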

The term half-life denotes the time in which the quantity being followed falls by half. A low value points to fast loss. A word on the T/C: it is the result in the treated group divided by that in the control group, in per cent. Usually IC50 stands for the concentration that gives 50% inhibition. For the molecule `CCC(=O)NCCC(=O)Oc1cc(C)cc(C)c1C(C)(C)CC(=O)NC1CC(O[C@H]2C[C@](O)(C(C)=O)Cc3c(O)c4c(c(O)c32)C(=O)c2c(OC)cccc2C4=O)OC(C)C1O` (stereo not given in full), the half-life in series [1] is 80 h; in series [2], 0.2 h; in series [3], > 24 h. Further, the T/C stood at 101.2% in the series with M109 [4] and 63.7% in the series on M109 [5]. In the series on P388, this molecule returned an IC50 of 203 nM.
Consider `CCC(=O)NCCC(=O)Oc1c(C)ccc(C)c1C(C)(C)CC(=O)NC1CC(O[C@H]2C[C@](O)(C(C)=O)Cc3c(O)c4c(c(O)c32)C(=O)c2c(OC)cccc2C4=O)OC(C)C1O` (stereo not given in full), for which the values for the half-life in series [1], in series [2] and in series [3] were 94 h, 8 h and > 24 h, respectively. For the same molecule, the T/C in the series with M109 [4] worked out at 114.8%; with M109 [5] it was 31.6%. In the series with P388, inhibition was half-maximal at 411 nM (IC50).
For the molecule `CCC(=O)NCCOCCOC(=O)Oc1cc(C)cc(C)c1C(C)(C)CC(=O)NC1CC(O[C@H]2C[C@](O)(C(C)=O)Cc3c(O)c4c(c(O)c32)C(=O)c2c(OC)cccc2C4=O)OC(C)C1O` (stereo not given in full), the figures for the half-life in series [1], in series [2] and in series [3] were 38 h, 1.1 h and > 24 h, respectively. Besides, the T/C with M109 [4] is 57.1%; in the series with M109 [5], 118.4%. Also, in the series with P388, the IC50 turned out to be 142 nM.
As to `CCC(=O)NC(C)C(=O)Oc1cc(C)cc(C)c1C(C)(C)CC(=O)NC1CC(O[C@H]2C[C@](O)(C(C)=O)Cc3c(O)c4c(c(O)c32)C(=O)c2c(OC)cccc2C4=O)OC(C)C1O` (stereo not given in full), the half-life was 14 h in series [1], 1.9 h in series [2] and > 24 h in series [3]. Further, the T/C with M109 [4] stood at 62.8%; with M109 [5], 92.5%. For the same molecule, inhibition in the series on P388 was half-maximal at 43 nM (IC50).
Consider `CCC(=O)NC(C)C(=O)Oc1c(C)ccc(C)c1C(C)(C)CC(=O)NC1CC(O[C@H]2C[C@](O)(C(C)=O)Cc3c(O)c4c(c(O)c32)C(=O)c2c(OC)cccc2C4=O)OC(C)C1O` (stereo not given in full), for which the half-life in series [1] is 36 h; in series [2] it was 21 h; in series [3], > 24 h. The T/C stood at 153.6% with M109 [4] and 52.5% in the series with M109 [5]. The molecule further returned an IC50 with P388 of 389 nM.
